Results on two molecules are retold here after ChEMBL document CHEMBL1155270, “Modifications at the C-terminus to improve pyrrole-imidazole polyamide activity in cell culture” (J Med Chem, 2009).

Calls of active or inactive are those of the source. The rule behind the calls is not given here. Bounds are passed on as bounds.

The test system of experiment [1] is Nucleic Acid. In words: Binding affinity to 5'-TTGCAGAACAGCAA-3' sequence of DNA assessed as change in melting temperature by spectrophotometry. Format: nucleic-acid assay.
In experiment [2] the test system is LNCaP. As to the kind of experiment: Inhibition of expression in human LNCAP cells at 5 uM by quantitative RT-PCR analysis.
Experiment [3] concerns LNCaP. In words: Cytotoxicity against human LNCAP cells after 48 hrs by WST1 assay. It counts as functional, cell-based. The essentials:
(§1)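 LNCaP cells were seeded at 10-15 × 10^2 per well and allowed to settle 48 h before polyamide was added as 2× media solutions (DMSO <0.1%). After 48 h exposure, media was replaced and cells recovered 24 h. WST-1 was added for 30 min and A450 read. Wells were corrected for media-only background and normalized to untreated controls.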

For experiment [4], the system named is LNCaP. In words: Selectivity ratio of IC50 for human LNCAP cells to IC50 for inhibition of dihydrotestosterone-induced prostate specific antigen expression in human LNCAP cells. It counts as functional. The essentials: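 Ratio of WST-1 growth-inhibition IC50 (48 h exposure, 24 h recovery, LNCaP) to PSA gene-regulation IC50. The gene-regulation IC50 came from Hill-fitted RT-PCR isotherms in 1 nM DHT-induced LNCaP cells, three independent experiments.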

Experiment [5] has as its system LNCaP. In words: Inhibition of dihydrotestosterone-induced prostate specific antigen expression in human LNCAP cells by quantitative RT-PCR analysis. It counts as functional, cell-based. The essentials:
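For gene-regulation IC50, DHT (1 nM)-induced LNCaP cells were dosed across 30–0.1 μM or 10–0.03 μM. PSA mRNA was quantified by real-time RT-PCR and normalized to induced untreated cells. Isotherms from three independent experiments were fitted with a modified Hill equation.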

Experiment [6] concerns LNCaP. In words: Cytotoxicity against human LNCAP cells assessed as cell viability at 0.01 to 30 uM after 48 hrs by WST1 assay. Format: functional. The essentials: as §1
On the technique in general: Tetrazolium dyes change colour on reduction, which living cells bring about.

The subject of experiment [7] is U-251. As to the kind of experiment: Selectivity ratio of inhibition of desferrioxamine-induced VEGF mRNA expression in human LNCAP cells to inhibition of desferrioxamine-induced VEGF mRNA expression in human U251 cells. It counts as functional.
The test system of experiment [8] is LNCaP. As to the kind of experiment: Cytotoxicity against human LNCAP cells at 0.01 to 30 uM after 48 hrs by WST1 assay. Format: functional, cell-based. A digest of the protocol: as §1
For experiment [9], the system named is Nucleic Acid. As to the kind of experiment: Binding affinity to 14mer DNA assessed as change in melting temperature by spectrophotometry. Format: nucleic-acid assay. A digest of the protocol: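 Thermal melting of 14-mer oligonucleotide duplexes (HRE or ARE sequence) with and without polyamide, read by UV spectrophotometry in 1 cm quartz cuvettes with a thermostatted holder. Buffer was 10 mM sodium cacodylate, 10 mM KCl, 10 mM MgCl2, 5 mM CaCl2, pH 7.0. ΔTm is taken relative to the free duplex.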

Experiment [10] has as its system LNCaP. In words: Inhibition of dihydrotestosterone-induced prostate specific antigen expression in human LNCAP cells at 0.1 to 5 uM by quantitative RT-PCR analysis. It counts as functional, cell-based. A digest of the protocol: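 LNCaP cells were induced with 1 nM DHT and PSA mRNA measured by quantitative real-time RT-PCR. Oxime-linked polyamides were given at 5, 1 and 0.1 μM, and unconjugated controls at 5 μM, with DMSO ≤0.1%. Expression was normalized to untreated DHT-induced cells; uninduced and DMSO controls were included.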

`CN(CCCNC(=O)c1cccc(C(=O)O)c1)CCCNC(=O)c1cc(NC(=O)c2cc(NC(=O)c3cc(NC(=O)c4nc(NC(=O)[C@H](N)CCNC(=O)c5cc(NC(=O)c6cc(NC(=O)c7cc(NC(=O)c8nccn8C)cn7C)cn6C)cn5C)cn4C)cn3C)cn2C)cn1C`: the shift in melting temperature (ΔTm) in experiment [1] worked out at 14.2 °C. Also, the inhibition result in experiment [2] is “Active”. Moreover, the concentration for half-maximal inhibition (IC50) in experiment [3] was greater than 30 µM; in [5], 6 µM. In addition, the “Ratio IC50” value in experiment [4] is listed as “>=5”. Further, the Activity in experiment [6] was less than 50%. Also, the Ratio in experiment [7] is reported as 10.

`Cn1cc(NC(=O)c2cc(NC(=O)c3nc(NC(=O)c4cc(NC(=O)[C@H](N)CCNC(=O)c5nc(NC(=O)c6cc(NC(=O)c7cc(NC(=O)c8nccn8C)cn7C)cn6C)cn5C)cn4C)cn3C)cn2C)cc1C(=O)NCCCO/N=C\c1cccc(C(=O)O)c1`: in experiment [8], the outcome was inactive. Moreover, the ΔTm in [9] was 2.6 °C. The inhibition result in [10] is “Active”. In addition, the Activity in experiment [6] is reported as less than 50%.

What is called ΔTm is the shift of the melting midpoint relative to a reference. As a reminder, the IC50 is the midpoint of a concentration-inhibition curve. A low value points to higher potency.
